The source of these data is the RNAGym collection of RNA variant scans (doi:10.1126/science.aae0568).

To fix the notation:
B1: tRNA (parent)
chain: GUUCCGUUGGCGUAAUGGUAACGCGUCUCCCUCCUAAGGAGAAGACUGCGGGUUCGAGUCCCGUACGGAACG

Variants at the floor of the assay were thinned out. Bounds are passed on as bounds.

Variants of B1 are the subject of this series. The series can be described thus: yeast fitness relative to wild type (ratio to wild type); higher = fitter; tRNA-Arg(CCU), competitive growth, 37 C, YPD. In short, it runs like this: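 Gene amplicons from the start population and from each of six end populations were read by 100-nucleotide paired-end sequencing. Those end populations came from pooled Saccharomyces cerevisiae strains carrying tRNA-Arg(CCU) gene variants at the native locus, competed in YPD at 37°C for 24 hours. Fitness relative to wild type was worked out from changes in genotype frequencies. Genotypes needed ≥ 100 starting reads, and estimates < 0.5 were set to 0.5.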
With A36C G41A, the yeast fitness came to 0.587.
On to C34G A37C, for which the yeast fitness turned out to be 0.554.
As for C33G G44A G56A, the yeast fitness was at most 0.5.
The figure for U35G A40G C49G is at most 0.5; for A36U C66U it is 0.686.
For A36G A42C U47C, the yeast fitness came to 0.687.
Under U35C A45C C49G G56A A57U G63A stands at most 0.5; under A36G G38C U59A, at most 0.5; under C34U G38C C55A, at most 0.5.
Turning to C34A A37G C66U, the yeast fitness was at most 0.5.
As for C34A A40C U54C, the yeast fitness was at most 0.5.
Under A36U A42U stands 0.71; under C34G U53C C55G, at most 0.5; under C34G A40G U64C, 0.578.
Take A36C C49U C55U: the yeast fitness worked out at 0.643.
Under C34G A37G C62A stands at most 0.5.
Under U35G C66U stands 0.681.
C34G C66A: the yeast fitness was determined as 0.543.
Under C33U A36C A40U stands 0.609; under C34U G41C C60U, at most 0.5; under C34U G41C C60A, at most 0.5.
As to C33U A43G C66U, the yeast fitness came to 0.544.
Take C34A G67C: the yeast fitness was determined as 0.782.
In the case of C34A G67U, the yeast fitness stood at 0.717.
Under C34U C66G stands 0.56; under A37C A65U, 0.866; under C34U A40C A42C G48A C61G G67C G68A, at most 0.5.
Consider C33G C66G A70G, for which the yeast fitness was determined as 0.54.
Consider C34A U47C, for which the yeast fitness turned out to be 0.646.
The figure for C33G G41A A42G C46G is at most 0.5.
Regarding A36U A37G G50C, the yeast fitness was at most 0.5.
In the case of U35A G44C, the yeast fitness stood at 0.71.
The figure for A36G A37C A45C C46G is 0.554; for A36G A42G C49G it is at most 0.5; for A36U C55U it is 0.658.
On to C33G G51A C55A C66U, for which the yeast fitness worked out at 0.56.
For the variant C33U G39A A70U, the yeast fitness was at most 0.5.
Take U35C A37C G68C A70C: the yeast fitness is 0.913.
Under A36G A37U stands 0.718; under A36G A37G, 0.816; under A36U U54A U64C A69U, at most 0.5.
As to A36U G48U C66A, the yeast fitness was at most 0.5.
The figure for C33U is 0.694; for U35G A42G U47A it is at most 0.5; for C34U C55A it is 0.623.
Take C34U C55U: the yeast fitness came out at 0.569.
The figure for A36U A43C C49A C55G is at most 0.5; for U35C A45C it is 0.862.
The figure for U35C is 0.817; for U35A it is 0.715; for U35G it is 0.676.
The figure for C33U G44A C61U is 0.675; for A37C G38C it is 0.502; for U35G A40G U54G it is at most 0.5.
Turning to C33U C49A G63C, the yeast fitness was at most 0.5.
The figure for C33U A69C is 0.726.
The figure for A36C A37U A65C is 0.534; for A36C G63A it is 0.704; for A36C G48C U54G it is at most 0.5.
As to C34G G41A A45G A57G C60G C62U, the yeast fitness is at most 0.5.
As to U35A C49G C66G, the yeast fitness is at most 0.5.
Turning to C34A C55G U64C A65C, the yeast fitness was at most 0.5.
Regarding A36G U64G C66A, the yeast fitness is at most 0.5.
Under A37C C60G stands 0.562; under A36C C49U C55U C60U, at most 0.5.
Under C34U G48A stands 0.798.
The figure for C34G G67A is 0.596; for A36U C49U C62G it is at most 0.5.
With A36G G56A A69U, the yeast fitness came to 0.718.
The figure for A37C A40G U47C is at most 0.5; for A36C A37C U53G it is at most 0.5; for A36U G38A A65C it is 0.518.
On to A37C A43C A45C, for which the yeast fitness was at most 0.5.
Under C34U C61U stands 1; under C34U C61G, at most 0.5.
Under C34U A40C C62U A65U stands at most 0.5.
The figure for A37C A42U C49A is at most 0.5.
For A36C A40U, the yeast fitness was 0.604.
As for A37C C46G A70C, the yeast fitness was determined as 0.632.
Turning to A37C C46U U59A, the yeast fitness is at most 0.5.
Regarding C34G G50A, the yeast fitness was found to be 0.644.
Consider C33G C61U, for which the yeast fitness worked out at 0.711.
For the variant C33G C61A, the yeast fitness was 0.607.
The figure for A36C A45C G48A A65C is at most 0.5.
Under A36C A43C C61G A70G stands at most 0.5; under C34U A43G C61A, at most 0.5; under A36C U47A G48C A57C A65U, at most 0.5.
Under A36G U54C C61U C66U stands at most 0.5.
On to C33G C55G G67A, for which the yeast fitness was at most 0.5.
With C34U A42G A65C, the yeast fitness was 0.57.
Under A36U G44C stands 0.629; under A37C C46U A69U, 0.7.
Turning to A36C A40G G58C C60A, the yeast fitness amounted to 0.537.
As to C34G A42C C62G, the yeast fitness stood at 0.631.
Under C34G A43U C61G stands 0.614.
For C34U G56A A70G, the yeast fitness was at most 0.5.
The figure for U35A U53C is at most 0.5; for C33U G38U it is 0.632; for C33U G38C it is 0.609.
Under U35C C46U G51C G63A stands 0.619.
Turning to C34G G52A C62U, the yeast fitness turned out to be 0.6.
Under C33U C34G A40G stands 0.625; under A36U C55U G56A, 0.864.
The figure for A36U A45U C46A G68A is at most 0.5; for A36U A45G G67A it is at most 0.5; for A36C A37G C49A it is 0.541.
Consider C34A G41A C55G C66U, for which the yeast fitness was at most 0.5.
C34G G44C: the yeast fitness came to 0.652.
Turning to A36C U53C G56U, the yeast fitness stood at 0.603.
Under C34G G50C C62A stands at most 0.5; under A36U A45U U53A, 0.554.
Under C34G G38C C66A A70U stands at most 0.5.
Under C34G A45G U59G stands at most 0.5; under A36C C46U U53A, 0.639; under A36G G68C A70G, at most 0.5.
For C34G A43U A70C, the yeast fitness was at most 0.5.
Regarding A36G A65G A70G, the yeast fitness is 0.639.
Under C34G G63A A70C stands at most 0.5; under A36U G58A, 0.624; under A37C C55G G63A, at most 0.5.
Regarding U35C A70C, the yeast fitness was found to be 0.927.
For U35C A37C C62U A65C, the yeast fitness is at most 0.5.
In the case of A36C G38C A45G G50C, the yeast fitness is at most 0.5.
The figure for C34U G41A C55A is at most 0.5; for A36G U53C it is 0.724; for C34G C61U A70U it is 0.639.
For C34A C49U U59C, the yeast fitness was at most 0.5.
Under A36G A65U stands 0.991.
With A36G C46G, the yeast fitness is 1.08.
The figure for U35C A45C C49G A57U G63A is at most 0.5.
Under U35G G48C C66U stands at most 0.5.
Under U35C C49U stands 0.755; under U35C C49A, 0.735.
As to C33U A57G, the yeast fitness was 0.628.
Consider A36U C46G C62A, for which the yeast fitness was at most 0.5.
Turning to C34G C60G C62U, the yeast fitness worked out at 0.65.
The figure for C34U A45U is 0.686; for C34A G39C A40C G56C C61G C62G it is at most 0.5; for U35A G58C it is 0.634.
Under A36C C49A U64C stands 0.767; under C33G U53C, at most 0.5; under C34U A45U C62A, at most 0.5.
For the variant C33U U47G C49U, the yeast fitness is 0.581.
Turning to A37C G56C, the yeast fitness is 0.6.
Take A36G C55G: the yeast fitness was 0.623.
Take A36C A65G: the yeast fitness amounted to 0.598.
A36C A65U: the yeast fitness is 0.667.
The figure for A36C G48A A57U is at most 0.5; for A36C C55U C60G it is 0.781; for A37C G52C C66G it is at most 0.5.
The figure for A37C A70G is 0.769; for A37C U47G U53A it is 0.535.
Under U35A C62U stands 0.732.
On to C33U C66U, for which the yeast fitness was 0.651.
For C34A A42G, the yeast fitness stood at 0.676.
Regarding C34G U54A, the yeast fitness was 0.563.
Consider C33G U47A G67C A69U, for which the yeast fitness was at most 0.5.
Under U35A A37U U47A C62U stands at most 0.5; under A37C A45C, 0.758.
The figure for A36C G39C A65C A69C is at most 0.5; for C33U A42C A70C it is 0.671; for C33U A36U A43C A69C it is 0.674.
Turning to C34U A40U A57U, the yeast fitness was at most 0.5.
The figure for A36G A42G is 0.797.
Turning to C34U G58C, the yeast fitness stood at 0.757.
The figure for U35C G44A G48C C55G A69U is at most 0.5.
The figure for U35A A42U A43U is at most 0.5.
